Measurements reported in ChEMBL document CHEMBL1641499, “Towards echinomycin mimetics by grafting quinoxaline residues on glycophane scaffolds” (Bioorg Med Chem, 2011).
Activity calls are given as the source filed them. The rule behind the calls is not given here.

How the values were obtained:
Conditions in all cases: Bos taurus
Calf thymus DNA [1] = assay: Binding affinity to calf thymus DNA at 20 uM after 20 mins by UV spectrophotometer analysis; assay type: nucleic-acid assay
In short: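 Compound stock diluted in cuvette to 20 µM final with degassed 100 mM NaCl, 10 mM NaH2PO4, pH 7.0. Calf thymus DNA was added from stock. After each addition the sample was heated to 65 °C and cooled slowly (5 °C/min), and the UV-vis spectrum was recorded 20 min later at 25 °C. DNA concentration was set from ε260 = 6600 M−1 cm−1.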

Calf thymus DNA [2] = assay: Binding affinity to calf thymus DNA assessed as fluorescence enhancement at 20 uM by steady state fluorescence emission spectroscopic analysis relative to control
Calf thymus DNA [3] = assay: Binding affinity to calf thymus DNA assessed as change on melting temperature (reference value: 76 degC)

Row | Activity (Calf thymus DNA [1]) | fold change (FC) (Calf thymus DNA [2]) | Tm (Calf thymus DNA [3]) | Compound
1 | Active | 2.8 | 79 °C | C=CCO[C@H]1O[C@H](C(=O)N(Cc2ccc(CN(Cc3cnc4ccccc4n3)C(=O)[C@H]3O[C@H](OCC=C)[C@H](O)[C@@H](O)[C@@H]3O)cc2)Cc2cnc3ccccc3n2)[C@@H](O)[C@H](O)[C@H]1O
2 | Active | 5.5 | 78 °C | O=C1[C@H]2O[C@H](OC/C=C/CO[C@H]3O[C@H](C(=O)N(Cc4cnc5ccccc5n4)Cc4ccc(cc4)CN1Cc1cnc4ccccc4n1)[C@@H](O)[C@H](O)[C@H]3O)[C@H](O)[C@@H](O)[C@@H]2O
3 | Active | – | 79 °C | O=C1[C@H]2O[C@H](OCCC/C=C/CCCO[C@H]3O[C@H](C(=O)N(Cc4cnc5ccccc5n4)Cc4ccc(cc4)CN1Cc1cnc4ccccc4n1)[C@@H](O)[C@H](O)[C@H]3O)[C@H](O)[C@@H](O)[C@@H]2O
4 | Active | 2.8 | 81 °C | C=CCCCO[C@H]1O[C@H](C(=O)N(Cc2ccc(CN(Cc3cnc4ccccc4n3)C(=O)[C@H]3O[C@H](OCCCC=C)[C@H](O)[C@@H](O)[C@@H]3O)cc2)Cc2cnc3ccccc3n2)[C@@H](O)[C@H](O)[C@H]1O
5 | Active | – | 79 °C | CS[C@H]1SC[C@H]2C(=O)N(C)[C@@H](C(C)C)C(=O)OC[C@@H](NC(=O)c3cnc4ccccc4n3)C(=O)N[C@@H](C)C(=O)N(C)[C@@H]1C(=O)N(C)[C@@H](C(C)C)C(=O)OC[C@@H](NC(=O)c1cnc3ccccc3n1)C(=O)N[C@@H](C)C(=O)N2C
